Measured values reported in ChEMBL document CHEMBL4513216, “Probing the Open Global Health Chemical Diversity Library for Multistage-Active Starting Points for Next-Generation Antimalarials” (ACS Infect Dis, 2020).

Assay: Toxicity liver stage against HepG2, at 10uM
Assay type: cell-based
Set-up: test concentration 10 uM, cell line HepG2-A16-CD81EGFP
Details: human, HepG2-A16-CD81EGFP cells; read-out: INHIBITION
Outline: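 Uninfected HepG2-A16-CD81EGFP cells, 3 × 10^3 per well, 1536-well, plated on prespotted compound at 10 μM final, parasite-free screening media added to match infected plates; puromycin 10 μM positive, DMSO 0.5% negative; run in parallel with 48 h PbLuc assay at 37 °C, 5% CO2; viability by CellTiter-Glo luminescence, normalized to controls.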

| SMILES | cytotoxicity at 10 µM [%] |
| --- | --- |
| COc1cccc2c3c(c(=O)[nH]c12)CC(C)(C)O3 | -6.1 |
| C/N=C1\c2cc3cc(OC)ccc3n2CCN1C | -10.1 |
| COc1ccc(NC(=O)CSc2nc(C)cc(C)n2)cn1 | -0.384 |
| CCOc1ccc(Oc2cc(CN)ccn2)cc1 | 0.102 |
| O=c1c2ccccc2nnn1CN(CC1CCOC1)C1CC1 (stereo unspecified) | -0.543 |
| Cc1ccc2[nH]c(CO[C@H]3CN(c4ccc(C#N)cn4)C[C@H]3F)nc2c1 | -1.6 |
| CC(C)N[C@@H]1CO[C@H](CNC(=O)c2ccccc2)[C@H]1O | -5.73 |
| COc1ccc2nc3n(c2c1)[C@@H](CNC(=O)c1cncnc1)COC3 | 0.488 |
| COc1ccc(CN2CCOC[C@H](OCc3ccccc3)C2)cc1 | 2.79 |
| Fc1ccc2c(c1)nc1n2[C@@H](CNCc2nccs2)COC1 | 1.07 |
| CCC(C)NC(=O)CCn1ccc(C)n1 (stereo unspecified) | -0.634 |
| COc1ccc(C2SC(C)=Nc3c2c(=O)[nH]n3C2CCCC2)cc1O (stereo unspecified) | 9.98 |
| COc1ccc2nnc(CCCC(=O)NCc3ccccc3F)n2n1 | -0.524 |
| O=C(c1ccoc1)N1CC[C@H]2[C@H]1CCN2CC1CC1 | 2.5 |
| CO[C@@H]1CCN(C(=O)c2cc(C)on2)C[C@@H]1Cc1ccccc1 | 1.11 |
| O=C(c1ccc[nH]1)N1CC2(CCN(c3ncccn3)C2)C1 | 2.26 |
| CCn1nnc2c1CCN(C(=O)c1ccc3c(c1)OCO3)C2COC (stereo unspecified) | 6.43 |
| CCS(=O)(=O)N1Cc2ccnn2CC(c2nc(C)no2)C1 (stereo unspecified) | 6.86 |
| Cc1noc([C@H]2CC[C@@H]3[C@@H](CCN3S(=O)(=O)C3CC3)O2)n1 | -1.98 |
| O=C(c1c[nH]cn1)N1CCCn2c(nnc2Cn2cccc2)C1 | 0.399 |
| O=C(O)c1nnn(-c2ccc(Cl)c(C(F)(F)F)c2)c1-c1ccncc1 | 8.63 |
| Cn1cc(C(=O)N2C[C@@H]3COC[C@]3(COCc3cccnc3)C2)cn1 | -0.8 |
| O=C(c1ccc[nH]1)N1CCCC2(CCN(c3ccsc3)C2=O)C1 (stereo unspecified) | -0.449 |

| SMILES | cytotoxicity at 10 µM [%] |
| --- | --- |
| Cc1nn(CC(=O)N2CCN(Cc3cnn(C)c3C)CC2)cc1Br | -7.55 |
| COCCC(=O)N1Cc2nc3c(C)c(-c4cccs4)nn3c(O)c2C1 | -1.19 |
| C[C@@H]1CN(Cc2ccco2)CCN1C(=O)Cc1ccccc1F | 4.94 |
| COc1cc2c(cc1CCC(=O)O)CCC2 | 1.11 |
| Cc1cc(-c2ccccc2)nc(C2CCCN2S(C)(=O)=O)n1 (stereo unspecified) | 3.5 |
| Cc1cc(C)n2ncc(CN3C[C@@H](O)[C@H](Oc4ccccc4)C3)c2n1 | -33 |
| CCCNC(=O)c1cc(C2CCCN(Cc3ccccn3)C2)no1 (stereo unspecified) | -32 |
| O=S(=O)(N1CCOCC1)N1CCCC1Cn1cccn1 (stereo unspecified) | -8.18 |
| Cn1ccc(C(=O)N2CCOC(c3ccccn3)C2)cc1=O (stereo unspecified) | -31.4 |
| CCc1ccccc1Nc1noc2c1CN(C(=O)CCOC)CC2 | -16.6 |
| COCCN1CCC(c2cncc(-c3cccc(Cl)c3)n2)CC1 | -29.9 |
| Cn1cnc(CNC(=O)c2ccccc2-n2cc(CN)cn2)c1 | -16.9 |
| O=C(O)COc1ccccc1CN1CCCC1c1ccncn1 (stereo unspecified) | -29.2 |
| CC(C)S(=O)(=O)CC(=O)N1CCCC(n2ccnc2)C1 (stereo unspecified) | 10.2 |
| Cc1cc(-n2c(C)cn(CN(C)Cc3ccccc3)c2=O)no1 | 10.3 |
| CNC(=O)c1cccc(CN2CCC(N(C)Cc3noc(C)n3)C2)c1 (stereo unspecified) | 4.37 |
| COCCn1cc(NC(=O)NC(C)c2ccc(Cl)s2)cn1 (stereo unspecified) | 7.25 |
| Fc1ccccc1CN1CCC(c2n[nH]c(C3CC3)n2)CC1 | 6.21 |
| O=C(Cn1ccc(=O)[nH]c1=O)NCC1Cc2ccccc2O1 (stereo unspecified) | 3.74 |
| CCn1nc(C)c(CNC(=O)NCC(C)(O)c2ccccc2)c1C (stereo unspecified) | -7.12 |
| CN(C)c1ccc(C(=O)N2CCCC2c2ccc(Cl)cc2)nn1 (stereo unspecified) | -10.7 |
| CS(=O)(=O)Nc1cccc(CNC(=O)CCc2ccsc2)c1 | 2.24 |
| CCNC(=O)C1CCCN(c2cccc(C(F)(F)F)n2)C1 (stereo unspecified) | 3.4 |

| SMILES | cytotoxicity at 10 µM [%] |
| --- | --- |
| CCOCCCNC(=O)Cc1cccc(F)c1 | 12.1 |
| c1ccc(-c2nc(CN3CCOC(Cn4cccn4)C3)cs2)cc1 (stereo unspecified) | 8.62 |
| O=C(NCC1CC1)c1cnc(-c2ccccc2)nc1 | 7.5 |
| CCOCCC(=O)Nc1cc(C)cnc1OC | 18.9 |
| CN(C(=O)CN(Cc1cccc(O)c1)C1CCC(O)CC1)C1CC1 (stereo unspecified) | -0.586 |
| Cc1cccc(C(C)(C)CNc2cn[nH]c(=O)c2Cl)c1 | 23.3 |
| NC(=O)CCn1nnc(-c2cc3ccccc3o2)n1 | 4.56 |
| OCC(CO)Nc1ccc2ccc(Cl)c(Cl)c2n1 | -8.82 |
| CN(CC(N)=O)C(=O)C1Cc2cc(Cl)ccc2O1 (stereo unspecified) | 2.93 |
| CS(=O)(=O)NCC(=O)NC1(c2ccc(Cl)c(Cl)c2)CC1 | -10.7 |
| CN(Cc1ccncc1)C(=O)Nc1cnn(CC2CCCO2)c1 (stereo unspecified) | -0.291 |
| Cc1noc([C@]23COC[C@H]2CN(C(=O)COC2CCCC2)C3)n1 | -104 |
| CCn1nc(C)cc1C(=O)N1C[C@@H]2C[C@@H](c3noc(C)n3)O[C@@H]2C1 | 8.06 |
| NC(=O)N1CCc2ncc(CNC(=O)CC3CC3)n2CC1 | 2.11 |
| CC(C)NC(=O)N1CCC2(CC1)Cc1ccccc1CN(C)C2=O | 5.55 |
| COCCN(C)C(=O)c1nc2c(s1)CCCN2c1ccc(C)nn1 | -2.4 |
| COCCN1CCN(Cc2ccoc2)Cc2cccnc21 | -75 |
| O=C(NCc1ccncc1)C1=NOC2(CCCNC2)C1 (stereo unspecified) | 5.31 |
| Cn1ncc2c1C(COCC1CC1)CN(Cc1ccc(F)cc1)C2 (stereo unspecified) | 1.23 |
| CN1CCC(Cc2noc(CCc3nc4ccccc4nc3O)n2)CC1 | 7.23 |
| Cn1cc2ncn(C3CCN(c4ccccc4F)CC3)c(=O)c2n1 | 4.44 |
| CNc1nc(C)cc(N2CCC(C(=O)O)(n3ccc(C(C)C)n3)CC2)n1 | 1.52 |
| N#Cc1cccc(N2CCC(c3nccn3Cc3cscn3)CC2)n1 | 1.46 |

| SMILES | cytotoxicity at 10 µM [%] |
| --- | --- |
| COc1nc2c(cc1C(=O)NCCc1nc3c(s1)CCC3)CCC2 | 5.05 |
| O=C(c1ccc(S(=O)(=O)NCc2ccon2)cc1)N1CCCCCC1 | 0.424 |
| COc1cnc(N2CCC(c3ncc[nH]3)CC2)nc1 | 0.852 |
| CC(C)c1cc(N2CCSCC2)n2nccc2n1 | 4.66 |
| COC(=O)CCCNC(=O)c1cc(COc2cncc(Cl)c2)on1 | 8.23 |
| CC(C)(CN1CCCC1)CN1CCC(Cn2cc(CCO)nn2)CC1 | 1.87 |
| Cc1ccc(C2(O)CCN(C(=O)c3cccc(S(C)(=O)=O)c3)CC2)nc1 | -5.3 |
| Cc1cc(C2CCCN2C(=O)Cn2c(C)cc(=O)c3ccccc32)on1 (stereo unspecified) | -9.02 |
| CCCN1CC2(CCN(C)CC2)CC1C(=O)NCc1cc(C)nn1C (stereo unspecified) | 0.318 |
| COCCN1CCCC2(CCN(c3ncc(Cl)cc3Cl)C2)C1=O (stereo unspecified) | 9.44 |
| Cc1cc(N2CC[C@H](O)C2)n2nc(C)c(C)c2n1 | -3.62 |
| Cc1ccc(CC2COc3ccccc3C2)c(N)n1 (stereo unspecified) | -7.12 |
| Cc1cc(C)n(CCC2CC(=O)Nc3cc(O)c(C)cc32)n1 (stereo unspecified) | -1.74 |
| CN(C)c1cc(CNc2cncc(-n3cccn3)n2)ccn1 | 6.26 |
| O=C(CC(F)(F)F)Nc1cc(F)ccc1OCC1CCCO1 (stereo unspecified) | 5.48 |
| O=C1C(NCc2nnc3n2CCCC3)CCCN1c1ccccc1 (stereo unspecified) | -9.69 |
| N#Cc1cccnc1N1CCC(C2CCCCCN2C(N)=O)CC1 (stereo unspecified) | -2.51 |
| COc1ccc(CNCC2CNc3cc(C)nn3C2)cn1 (stereo unspecified) | -16.5 |
| CCc1nnc2n1CCN(Cc1ncc(-c3ccc(Cl)cc3)o1)C2 | -9.66 |
| CC(C)c1n[nH]c(C2CN(C(=O)c3ccnc(C4CC4)n3)CCO2)n1 (stereo unspecified) | -12.6 |
| CC(=O)Nc1nc(C(=O)NC(C)c2ccncc2)cs1 (stereo unspecified) | -6.5 |
| Cc1cc(C[S+]([O-])CC(=O)NCC(C)C)no1 (stereo unspecified) | -4.17 |
| COc1cccc(CCC(=O)N2CCCCC2Cn2cccn2)c1 (stereo unspecified) | -11.3 |

| SMILES | cytotoxicity at 10 µM [%] |
| --- | --- |
| O=C(N1CCOCC1)N1CCC2(CCNC2)C1 (stereo unspecified) | -2.89 |
| CC1c2ncc(COc3cccnc3)n2CCN1C(=O)C1=CCCCC1 (stereo unspecified) | 3.39 |
| CCN1CCn2c(C)cnc2C12CCN(C(=O)COC)CC2 | 6.5 |
| c1cnc(N2CCC3(CCN(CC4CC4)CC3)CC2)nc1 | 0.77 |
| O=C1C[C@H]2[C@@H](CCN2C(=O)c2ccoc2)N1CCN1CCOCC1 | -5.26 |
| COCC1CN(Cc2ccoc2)Cc2nnn(C)c21 (stereo unspecified) | -3.73 |
| Cc1cccc(CN2CCCC3(CCC(=O)N3CCN(C)C)CC2)n1 (stereo unspecified) | -0.891 |
| Cc1nc(COC[C@@]23CCC[C@@H]2CN(CC2CCOCC2)C3)cs1 | 7.98 |
| CN(C[C@@H]1CCC[C@@H]2CN(Cc3cccnc3)C[C@@H]21)C1CC1 | 8.01 |
| O=C1N(c2ccsc2)CCC12CCCN(Cc1ccccn1)C2 (stereo unspecified) | 2.03 |
| CC(=O)N1CCCC2(C1)CN(c1ncc(C)cn1)CCO2 (stereo unspecified) | 14 |
| COCCN1CCC2(COCc3cnc(N(C)C)nc32)C1 (stereo unspecified) | 1.39 |
| Cn1cc(CN2CCn3cc(Cn4cccn4)nc3C2)cn1 | 4.49 |
| O=C(NCC1CC1)C1CCC2(CCN(C(=O)c3ccncc3)CC2)O1 (stereo unspecified) | -0.0368 |
| O=C([C@@H]1COC[C@H]2CN(C3CCOCC3)C[C@H]21)N1CCOCC1 | -4.14 |
| OC(CN1CCN(Cc2cc(F)ccc2F)CC1)C1CC1 (stereo unspecified) | 0.353 |
| Cc1cccc(CN2CC[C@@H]3[C@@H]2CCN3C(=O)c2cc(C)oc2C)n1 | -4.42 |
| O=C1CC2(CCN(CC3CC3)C2)CN1c1cccc(F)c1 (stereo unspecified) | -6.25 |
| CCn1cc(-n2cc3nc(N4CCN(C)CC4)[nH]cc-3c2=O)cn1 | 1.54 |
